In article PMC2196277 (The Journal of Experimental Medicine, 1997):

What was measured:
H2-K^d [1] = target: T1, H2-K^d (Mus musculus, UniProt P01902); type: cell-based, BALB/c; details: infected cells; for half-life of peptide–H2-K^d complexes: normally trafficking H2-K^d (no BFA)
Method in brief: (§1)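 J774 monolayers in antibiotic-free RP10 were infected for 30 min with log-phase L. monocytogenes (OD600 0.1), then kept in 5 μg/ml gentamicin. BFA was added 3 h post-infection, and tetracycline or CHX–ANM at 4 h. Cells were scraped, extracted in 0.1% TFA, homogenised, sonicated, ultracentrifuged and HPLC-fractionated. Fractions were titrated in triplicate on 51Cr-labelled P815 with Kd-restricted CTL clones against synthetic-peptide standards, giving epitopes per infected cell.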

[2] = target: T2, H2-K^d (L. monocytogenes-infected J774 cells) (Mus musculus, UniProt P01902); experiment: CTL epitope quantification; type: cell-based, BALB/c; details: for loss of epitope in BFA-treated cells after tetracycline: BFA added 3 h and TCN 4 h after infection; for time for which intracellularly retained H2-K^d binds new epitopes: BFA-treated, CHX–ANM 4 h after infection, up to; for epitopes per cell after CHX–ANM treatment: CHX and ANM added 4 h after infection
T2 sequence (P01902 22-368): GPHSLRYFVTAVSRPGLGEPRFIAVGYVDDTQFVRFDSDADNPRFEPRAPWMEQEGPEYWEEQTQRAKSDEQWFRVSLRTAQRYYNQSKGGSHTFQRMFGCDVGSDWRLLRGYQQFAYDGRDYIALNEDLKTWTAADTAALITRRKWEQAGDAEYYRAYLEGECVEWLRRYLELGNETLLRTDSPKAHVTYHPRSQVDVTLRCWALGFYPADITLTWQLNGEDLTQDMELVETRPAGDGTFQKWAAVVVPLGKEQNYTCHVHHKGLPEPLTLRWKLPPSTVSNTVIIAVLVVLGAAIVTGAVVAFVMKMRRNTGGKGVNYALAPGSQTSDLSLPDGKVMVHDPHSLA
T2 sequence (P01887 21-119, further chain): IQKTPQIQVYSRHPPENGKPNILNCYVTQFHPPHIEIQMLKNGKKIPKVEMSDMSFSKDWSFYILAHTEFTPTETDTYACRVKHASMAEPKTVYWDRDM
Method in brief: as §1

H2-K^d [3] = target: T1, H2-K^d; details: ref [17], [19], [20]; cited from earlier work
[4] = test system: CTL responding to epitope; details: murine infection with L. monocytogenes; ref [31]; cited from earlier work
[5] = target: T2, H2-K^d (L. monocytogenes-infected J774 cells); details: ref [17], cited from earlier work
H2-K^d [6] = target: T1, H2-K^d; type: cell-based, BALB/c

T1 sequence (P01902 22-368): as the sequence (P01902 22-368) above
T1 sequence (P01887 21-119, further chain): as the sequence (P01887 21-119, further chain) above

Compound	stability of complex with H2-K^d (summary) (H2-K^d [1])	half-life of peptide–H2-K^d complexes (H2-K^d [1])	effect of BFA on amount of epitope extracted ([2]; BFA added 3 h after infection, no tetracycline)	loss of epitope in BFA-treated cells after tetracycline [2]	time for which intracellularly retained H2-K^d binds new epitopes [2]	epitopes per cell after CHX–ANM treatment ([2]; no BFA)	number of secreted antigen molecules degraded per H2-K^d-associated epitope (H2-K^d [3])	number of responding CTL relative to p60 449-457 [4]	half-life of complexes retained intracellularly with brefeldin A (H2-K^d [1]; + BFA)	epitopes per cell 3 h after tetracycline ([2]; 3 h after tetracycline (20 μg/ml, added 4 h after infection), no BFA)	increase of epitopes extracted from BFA-treated vs untreated cells ([2]; BFA added 3 h after infection, 6–7 h after infection, no tetracycline)	epitopes per cell at tetracycline addition ([2]; start of drop after tetracycline (20 μg/ml, added 4 h after infection), no BFA)	generation of epitope relative to p60 217-225 ([5]; L. monocytogenes infected J774 cells)	amount of epitope extracted relative to p60 217-225 ([5]; first few hours of infection, J774)	prevalence of epitope throughout cellular infection ([5]; infected cells, continuous antigen production)	effect of BFA on H2-K^d trafficking / retention (H2-K^d [6])
KYGVSVQDI [p60 217-225]	forms a stable complex with H2-K^d	> 6 h	not affected by BFA	decreased only minimally	up to 3 h	stops increasing when host cell protein synthesis is inhibited	35	10 times	–	–	–	–	–	–	–	–
GYKDGNEYI [LLO 91-99, reference compound]	–	–	–	–	–	–	3–11	–	–	–	–	–	–	–	–	–
IYVGNGQMI [p60 449-457]	forms a more labile complex with H2-K^d	~1 h	–	very rapid	up to 3 h	decreases after CHX–ANM treatment	3–11	–	30 min	1,000 epitopes/cell	~60%	9,000 epitopes/cell	earlier and faster than p60 217-225	~10 times	greater than either LLO 91-99 or p60 217225 throughout cellular infection	–
C[C@H]1CCC/C=C/[C@@H]2C[C@H](O)C[C@H]2[C@H](O)/C=C/C(=O)O1 [BFA, brefeldin A]	–	–	–	–	–	–	–	–	–	–	–	–	–	–	–	induces intracellular retention of H2-K^d molecules in infected J774 cells
